Results as given in ChEMBL document CHEMBL3596134 (J Med Chem, 2015).

Legend:
[1] = Oral bioavailability in guinea pig at 30 mg/kg; format: ADME, organism-based, Cavia porcellus; conditions: in vivo
[2] = Oral bioavailability in guinea pig at 10 mg/kg; format: ADME, organism-based, Cavia porcellus; conditions: in vivo
Outline: (§1)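 Single iv and oral dosing in rat, guinea pig or dog; iv and po given as solutions in wellsolve/H2O 1/9 with NaOH (2 equiv). Animals fasted before oral dosing; noncrossover design, n = 3. Plasma protein-precipitated with acetonitrile/ethanol (70/30) and assayed by HPLC/MS/MS with negative-ion ionization. Noncompartmental analysis; F from mean po AUC over mean iv AUC.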

[3] = Oral bioavailability in rat at 10 mg/kg; format: ADME, organism-based; conditions: in vivo; outline: as §1
[4] = AUC in rat at 3 mg/kg, po; format: ADME, organism-based; conditions: in vivo; outline: as §1
[5] = Stability of the compound in ambient light; format: physicochemical
[6] = Half life in rat at 1 mg/kg, iv; format: ADME, organism-based; conditions: in vivo; outline: as §1
[7] = Clearance in guinea pig at 1 mg/kg, iv; format: ADME, organism-based, Cavia porcellus; conditions: in vivo; outline: as §1
[8] = Ratio of drug level in lung to plasma in guinea pig measured over 24 hrs; format: ADME, Cavia porcellus; conditions: lung and plasma
Outline: (§2)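 Guinea pigs were dosed orally. Lungs were homogenized in saline, digested in 2 mol/L NaOH at 60 °C for 3 h, diluted 50-fold in PBS, and assayed for protein by BCA. Drug in lung was quantified by HPLC/MS/MS (negative-ion) after ethanol precipitation and expressed as ng/g protein. Plasma was assayed after acetonitrile/ethanol precipitation. Kp is the lung:plasma concentration ratio.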

[9] = Half life in dog at 1 mg/kg, iv; format: ADME, organism-based, Canis lupus familiaris; conditions: in vivo; outline: as §1
[10] = Clearance in dog at 1 mg/kg, iv; format: ADME, organism-based, Canis lupus familiaris; conditions: in vivo; outline: as §1
[11] = Oral bioavailability in dog at 1 mg/kg; format: ADME, organism-based, Canis lupus familiaris; conditions: in vivo; outline: as §1
[12] = Plasma concentration in guinea pig measured over 24 hrs; format: ADME, Cavia porcellus
Outline: (§3)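 Lungs homogenized in saline; homogenate digested in 2 mol/L NaOH at 60 °C for 3 h, then diluted 50-fold in PBS. Protein measured by BCA. Compound measured by negative-ion HPLC/MS/MS after ethanol precipitation and expressed as ng/g protein. Plasma and lung values given as mean with SD, n = 4.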

[13] = Clearance in rat at 1 mg/kg, iv; format: ADME, organism-based; conditions: in vivo; outline: as §1
[14] = Oral bioavailability in rat at 3 mg/kg; format: ADME, organism-based; conditions: in vivo; outline: as §1
[15] = Volume of distribution at steady state in rat at 1 mg/kg, iv and 3 mg/kg, po; format: ADME, organism-based; conditions: in vivo, read-out: Vdss
Outline: (§4)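 Single iv and oral doses were given as solutions in wellsolve/H2O 1/9 with 2 equiv NaOH. Animals were fasted before oral dosing, in a noncrossover design with n = 3. Plasma was protein-precipitated with acetonitrile/ethanol 70/30 and analysed by HPLC/MS/MS (negative-ion Turbo IonSpray). Parameters were derived by noncompartmental analysis and reported as mean ± SD.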

[16] = Half life in guinea pig at 1 mg/kg, iv; format: ADME, organism-based, Cavia porcellus; conditions: in vivo; outline: as §1
[17] = Drug uptake in lung of guinea pig measured over 24 hrs; format: ADME, tissue-based, Cavia porcellus; conditions: read-out: Drug uptake; outline: as §3
[18] = AUC in guinea pig at 10 mg/kg, po; format: ADME, organism-based, Cavia porcellus; conditions: in vivo; outline: as §1
[19] = Volume of distribution at steady state in guinea pig at 1 mg/kg, iv and 10 mg/kg, po; format: ADME, organism-based, Cavia porcellus; conditions: in vivo, read-out: Vdss
[20] = (§5) AUC in dog at 1 mg/kg, po; format: ADME, organism-based, Canis lupus familiaris; conditions: in vivo; outline: as §1
[21] = Volume of distribution at steady state in dog at 1 mg/kg, iv and 1 mg/kg, po; format: ADME, organism-based, Canis lupus familiaris; conditions: in vivo, read-out: Vdss; outline: as §4
[22] = Stability of the compound in H2SO4/DME/H2O at 50 degC measured for 24 hrs; format: physicochemical
Outline: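 Compound was held in 1 mol/L H2SO4 in DME/H2O at 50 °C for 24 h and checked for degradation.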

[23] = Oral bioavailability in guinea pig at 1 mg/kg administered as cassette dosing; format: ADME, organism-based, Cavia porcellus; conditions: in vivo
Outline: (§6)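 Guinea pig cassette dosing of five compounds per solution, 0.2 mg/kg iv and 1 mg/kg po. Vehicle wellsolve/H2O 5/95 with NaOH (1.2 equiv). Animals fasted before oral dosing; noncrossover design, n = 3. Plasma protein-precipitated with acetonitrile/ethanol (70/30) and assayed by negative-ion HPLC/MS/MS. Noncompartmental analysis; F from mean AUCs.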

[24] = AUC in guinea pig at 0.2 mg/kg, iv and 1 mg/kg, po administered as cassette dosing; format: ADME, organism-based, Cavia porcellus; conditions: in vivo
[25] = Stability of the compound in NaOH/DME/EtOH/H2O at 50 degC measured for 24 hrs; format: physicochemical
Outline: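 Compound was held in 1 mol/L NaOH in DME/EtOH/H2O at 50 °C for 24 h and checked for degradation.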

[26] = Plasma concentration in guinea pig at 0.3 mg/kg, po measured over 7 days; format: ADME, organism-based, Cavia porcellus; outline: as §3
[27] = Clearance in rat at 0.2 mg/kg, iv and 1 mg/kg, po administered as cassette dosing; format: ADME, organism-based; conditions: in vivo
[28] = Drug uptake in lung of guinea pig at 0.3 mg/kg, po measured over 7 days; format: ADME, organism-based, Cavia porcellus; conditions: read-out: Drug uptake; outline: as §3
[29] = Cmax in rat at 1 mg/kg, po; format: ADME, organism-based; set-up: dose 1 mg/kg, route oral; conditions: in vivo; outline: as §1
[30] = Cmax in dog at 1 mg/kg, po; format: ADME, organism-based, Canis lupus familiaris; set-up: dose 1 mg/kg, route oral; conditions: in vivo; outline: as §1
[31] = Ratio of drug level in lung to plasma in guinea pig at 3 mg/kg, po measured over 7 days; format: ADME, organism-based, Cavia porcellus; conditions: lung and plasma; outline: as §2
[32] = AUC in rat at 1 mg/kg, po; format: ADME, organism-based; conditions: in vivo; outline: as §1
[33] = Half life in guinea pig at 0.2 mg/kg, iv administered as cassette dosing; format: ADME, organism-based, Cavia porcellus; conditions: in vivo; outline: as §6
[34] = Drug uptake in lung of guinea pig at 3 mg/kg, po measured over 7 days; format: ADME, organism-based, Cavia porcellus; conditions: read-out: Drug uptake; outline: as §3
[35] = Volume of distribution at steady state in rat at 1 mg/kg, iv and 1 mg/kg, po; format: ADME, organism-based; conditions: in vivo, read-out: Vdss; outline: as §4
[36] = AUC in guinea pig at 1 mg/kg, po administered as cassette dosing; format: ADME, organism-based, Cavia porcellus; conditions: in vivo
[37] = Ratio of drug level in lung to plasma in guinea pig at 0.3 mg/kg, po measured over 7 days; format: ADME, organism-based, Cavia porcellus; conditions: lung and plasma; outline: as §2
[38] = Oral bioavailability in rat at 1 mg/kg; format: ADME, organism-based; conditions: in vivo; outline: as §1
[39] = Cmax in guinea pig at 1 mg/kg, po administered as cassette dosing; format: ADME, organism-based, Cavia porcellus; set-up: dose 1 mg/kg, route oral; conditions: in vivo; outline: as §6
[40] = Plasma concentration in guinea pig at 3 mg/kg, po measured over 7 days; format: ADME, organism-based, Cavia porcellus; outline: as §3
Canis familiaris [41] = assay: Oral bioavailability in dog at 1 mg/kg administered as cassette dosing; format: ADME, organism-based, Canis lupus familiaris; conditions: in vivo
Canis familiaris [42] = assay: as §5; format: ADME, organism-based, Canis lupus familiaris; conditions: in vivo; outline: as §1
[43] = Volume of distribution at steady state in rat at 0.2 mg/kg, iv and 1 mg/kg, po administered as cassette dosing; format: ADME, organism-based; conditions: in vivo, read-out: Vdss
[44] = Clearance in rat at 1 mg/kg, iv and 1 mg/kg, po; format: ADME, organism-based; conditions: in vivo; outline: as §1

Q: With `O=C(O)CCCN1CC(C(=O)O)Oc2c(NC(=O)c3ccc(OCCCCc4ccccc4)cc3)cccc21` (stereo not drawn) as the compound, how does the bioavailability [1] read?
A: 2.8%

Q: For `O=C(O)CCCn1cc(CC(=O)O)c2c(/C=C/c3ccc(OCCCCOc4ccccc4)cc3)cccc21`, which bioavailability [2] is on record?
A: 26%

Q: What does the source list for `O=C(O)CCCc1cn(CC(=O)O)c2c(/C=C/c3ccc(OCCCCOc4ccccc4)cc3)cccc12`?
A: bioavailability [2]: 12%; bioavailability [3]: 66%

Q: Which results are given for `Cc1c(Cl)cccc1CCCCOc1ccc(/C=C/c2cccc3c(CCCC(=O)O)c(C)n(CC(=O)O)c23)cc1`?
A: AUC [4]: 39000 ng·h/mL; bioavailability [2]: 11%; Stability [5]: Unstable; half-life [6]: 8.9 h; clearance [7]: 1.8 mL/min/kg; Kp at 24 h [8]: 15; half-life [9]: 4.7 h; clearance [10]: 5.5 mL/min/kg; bioavailability [11]: 21%; concentration at 24 h [12]: 16 ng/mL; clearance [13]: 1.1 mL/min/kg; bioavailability [14]: 56%; Vd [15]: 0.3 L/kg; half-life [16]: 5.3 h; concentration at 24 h [17]: 253 ng/g; AUC [18]: 10000 ng·h/mL; Vd [19]: 0.23 L/kg; AUC [20]: 650 ng·h/mL; Vd [21]: 0.38 L/kg

Q: Which results are given for `Cc1c(Cl)cccc1CCCCOc1ccc(C#Cc2cccc3c(CCCC(=O)O)c(C)n(CCCC(=O)O)c23)cc1`?
A: Stability [5]: Stable; Stability [22]: Stable; bioavailability [23]: 66%; AUC [24]: 10500 ng·h/mL; Stability [25]: Stable

Q: With `Cc1c(Cl)cccc1CCCCOc1ccc(C#Cc2ccc(F)c3c(CCCC(=O)O)c(C)n(CCCC(=O)O)c23)cc1` as the compound, how does the bioavailability [23] read?
A: 52%

Q: And the AUC [24]?
A: 3400 ng·h/mL

Q: For `Cc1c(F)cccc1CCCCOc1ccc(C#Cc2ccc(F)c3c(CCCC(=O)O)c(C)n(CCCC(=O)O)c23)cc1`, which concentration at 168 h [26] is on record?
A: 8.7 ng/mL

Q: And the half-life [6]?
A: 9.6 h

Q: And the half-life [9]?
A: 7.6 h

Q: What about the clearance [27] of the same compound?
A: 1.1 mL/min/kg

Q: What about the concentration at 168 h [28] of the same compound?
A: 267 ng/g

Q: And the Cmax [29]?
A: 1190 ng/mL

Q: What about the Cmax [30] of the same compound?
A: 3690 ng/mL

Q: And the Kp at 168 h [31]?
A: 8

Q: What about the AUC [32] of the same compound?
A: 9330 ng·h/mL

Q: And the half-life [33]?
A: 7.1 h

Q: What about the concentration at 168 h [34] of the same compound?
A: 573 ng/g

Q: What about the Vd [35] of the same compound?
A: 0.24 L/kg

Q: What about the AUC [36] of the same compound?
A: 8510 ng·h/mL

Q: And the Kp at 168 h [37]?
A: 30

Q: And the bioavailability [38]?
A: 35%

Q: What about the bioavailability [23] of the same compound?
A: 56%

Q: And the Cmax [39]?
A: 1010 ng/mL

Q: And the concentration at 168 h [40]?
A: 83 ng/mL

Q: And the F (Canis familiaris [41])?
A: 51%

Q: What about the AUC (Canis familiaris [42]) of the same compound?
A: 28200 ng·h/mL

Q: What about the Vd [43] of the same compound?
A: 0.31 L/kg

Q: And the clearance [44]?
A: 0.68 mL/min/kg

Q: And the Vd [21]?
A: 0.14 L/kg
